Measured values gathered from unrelated publications.
Compare with care: the assays were run in different laboratories.
PIKFYVE: 1-phosphatidylinositol 3-phosphate 5-kinase (PIKFYVE, Homo sapiens, UniProt Q9Y2I7)
CELA1: Chymotrypsin-like elastase family member 1 (CELA1, Sus scrofa, UniProt P00772)
PADI1: Protein-arginine deiminase type-1 (PADI1, Homo sapiens, UniProt Q9ULC6)
PIK3CA: Phosphatidylinositol 4,5-bisphosphate 3-kinase catalytic subunit alpha isoform (PIK3CA, Homo sapiens, UniProt P42336)
MAP2K1: Dual specificity mitogen-activated protein kinase kinase 1 (MAP2K1, Homo sapiens, UniProt Q02750)
PTK6: Protein-tyrosine kinase 6 (PTK6, Homo sapiens, UniProt Q13882)
AVPR1A: Vasopressin V1a receptor (AVPR1A, Homo sapiens, UniProt P37288)
PDE9A: High affinity cGMP-specific 3',5'-cyclic phosphodiesterase 9A (PDE9A, Homo sapiens, UniProt O76083)
CYP1A1: Cytochrome P450 1A1 (CYP1A1, Homo sapiens, UniProt P04798)

For `CC(=O)NC(C)(C)C#Cc1ccc2[nH]c3c(c2c1)-c1nc(N)ncc1CCC3`, the IC50 was > 10000 nM (PIKFYVE; target engagement in cells, BRET).
The IC50 of `Cc1ccc(C(C)C)cc1NC(=O)COC(=O)/C=C/c1ccccc1O` is reported as 13300 nM (CELA1; enzyme activity, inhibitor, absorbance).
For `NC(=O)c1ccc[n+]([C@@H]2O[C@H](COP(=O)([O-])OP(=O)(O)OC[C@H]3O[C@@H](n4cnc5c(N)ncnc54)[C@H](O)[C@@H]3O)[C@@H](O)[C@H]2O)c1`, the IC50 was 637000 nM (Protein mono-ADP-ribosyltransferase PARP15 (PARP15, Homo sapiens, UniProt Q460N3); enzyme activity, inhibitor).
The IC50 of `O=C(O)CCc1ccc(O)c(CN(CCN(CC(=O)O)Cc2cc(CCC(=O)NCCCCCC(=O)NCCCC[C@H](NC(=O)N[C@@H](CCC(=O)O)C(=O)O)C(=O)O)ccc2O)CC(=O)O)c1` is reported as 24.3 nM (Glutamate carboxypeptidase 2 (FOLH1, Homo sapiens, UniProt Q04609); ligand displacement, radioligand).
The IC50 of `NC(=O)NCCC[C@@H](NS(=O)(=O)c1ccc(OCc2cc(Br)cc(Br)c2)cc1)C(=O)NO` is reported as 1.9 nM (Disintegrin and metalloproteinase domain-containing protein 17 (ADAM17, Homo sapiens, UniProt P78536); enzyme activity, inhibitor, fluorescence).
For `CC(C)(C#Cc1ccc2[nH]c3c(c2c1)-c1nc(N)ncc1CCC3)NS(C)(=O)=O`, the IC50 was 140 nM (PIKFYVE; enzyme activity, inhibitor, ADP detection).
The IC50 of `NC(=O)[C@H](CCCN=C(N)CF)NC(=O)c1ccccc1` is reported as 29500 nM (PADI1; enzyme activity, inhibitor).
`NC(=O)c1ccc(Oc2ccc(C(N)=O)cc2)cc1` has an IC50 of 930 nM (Protein mono-ADP-ribosyltransferase PARP11 (PARP11, Homo sapiens, UniProt Q9NR21); enzyme activity, inhibitor).
`COc1cc(O)c(/C=C2\SC(=S)NC2=O)c(OC)c1` gave an IC50 of 11000 nM (PIK3CA; enzyme activity, inhibitor, radiometric).
For `Nc1ncc(-c2nc(N3CCOCC3)nc(N3[C@@H]4CC[C@H]3COC4)n2)c(C(F)F)n1`, the IC50 was 33 nM (PIK3CA; ligand displacement, TR-FRET).
With `CC(C)C[C@H](NC(=O)[C@H](C)NC(=O)[C@H](CCCCN)NC(=O)[C@H](CCCCN)NC(=O)[C@@H](N)CCCCN)C(=O)N[C@@H](CC(N)=O)C(=O)N[C@@H](CCCNC(=N)N)C(=O)N[C@@H](CCC(N)=O)C(=O)N[C@@H](CC(C)C)C(=O)NCC(=O)N[C@H](C(=O)N[C@@H](C)C(=O)N[C@@H](C)C(N)=O)C(C)C` the IC50 was 31000 nM (MAP kinase-activated protein kinase 2 (MAPKAPK2, Homo sapiens, UniProt P49137); enzyme activity, inhibitor, radiometric).
`C[C@@H]1COCCN1c1nc(-c2cnc(N)nc2C(F)F)nc(N2CCOCC2)n1` has an IC50 of 26.1 nM (PIK3CA; ligand displacement, TR-FRET).
`CCC(O)(C#Cc1ccc2[nH]c3c(c2c1)-c1nc(N)ncc1CCC3)CC` gave an IC50 of 1.8 nM (PIKFYVE; enzyme activity, inhibitor, ADP detection).
The IC50 of `Cc1ccc(C(C)C)cc1NC(=O)COC(=O)/C=C/c1ccc(Cl)cc1` is reported as 35800 nM (CELA1; enzyme activity, inhibitor, absorbance).
`C/C=C1\NC(=O)[C@H](C)NC(=O)[C@@H](NC(=O)[C@@H](Cc2ccc(O)cc2)NC(=O)[C@@H](NC(=O)/C(C)=C/C)C(C)C)[C@@H](C)OC(=O)[C@H](CCc2ccc(O)cc2)NC(=O)[C@@H](CCC(=O)O)NC1=O` has an IC50 of 2140 nM (CELA1; enzyme activity, inhibitor, absorbance).
`CC(C)(C)n1nc(-c2ccc3nc(OC4CC4)ccc3c2)c(C(N)=O)c1N` has an IC50 of 2380 nM (MAP2K1; cell-free assay).
With `C[C@@H]1O[C@@H](O[C@H]2[C@H](Oc3c(-c4ccc(O)cc4)oc4cc(O)cc(O)c4c3=O)O[C@H](CO[C@@H]3O[C@H](CO)[C@@H](O)[C@H](O)[C@H]3O)[C@@H](O)[C@@H]2O)[C@H](O)[C@H](O)[C@H]1O` the IC50 was 44000 nM (Prostaglandin G/H synthase 2 (PTGS2, Ovis aries, UniProt P79208); enzyme activity, inhibitor, absorbance).
The IC50 of `CCn1ncc2c1-c1cnc(N)c(c1)O[C@H](C)c1cc(F)ccc1-c1nn(C)nc1C2` is reported as 184 nM (PTK6; enzyme activity, inhibitor, radiometric).
For `CCn1c(-c2nc3cc(C(=O)N4CCC[C@@H](N)C4)cc(OC)c3n2C)cc2cccnc21`, the IC50 was > 50100 nM (AVPR1A; calcium signal, antagonist, fluorescence).
For `O=C1NC(=S)S/C1=C\c1ccc(C(=O)O)cc1`, the IC50 was > 100000 nM (PIK3CA; enzyme activity, inhibitor, radiometric).
With `C[C@H](CS)C(=O)N1CCC[C@H]1C(=O)O` the IC50 was 73700 nM (Beta-lactamase L1 (Stenotrophomonas maltophilia, UniProt P52700); enzyme activity, inhibitor).
With `O=C1NC(=S)S/C1=C\c1cc([N+](=O)[O-])ccc1Cl` the IC50 was 42000 nM (PIK3CA; enzyme activity, inhibitor, radiometric).
With `CC(C)C[C@H](CC(=O)NO)C(=O)N[C@@H](Cc1ccccc1)C(=O)NCCN1CCOCC1` the IC50 was 15 nM (Collagenase 3 (Rattus norvegicus, UniProt P23097); enzyme activity, inhibitor, absorbance).
The IC50 of `COc1ccc([N+](=O)[O-])cc1/C=C1\SC(=S)NC1=O` is reported as 28000 nM (PIK3CA; enzyme activity, inhibitor, radiometric).
For `CC1(C)C(/C=C/C=C2/N(CCCc3ccccc3)c3ccc(Cl)cc3C2(C)C)=[N+](CCCc2ccccc2)c2ccc(Cl)cc21`, the IC50 was 1870 nM (Protein arginine N-methyltransferase 8 (PRMT8, Homo sapiens, UniProt Q9NR22); enzyme activity, inhibitor, radiometric).
`C=C(C)CCOP(=O)(O)OP(=O)(O)OP(=O)(O)OC[C@H]1O[C@@H](n2cnc3c(N)ncnc32)[C@H](O)[C@@H]1O` gave an IC50 of 4300 nM (Glycogen synthase kinase-3 beta (GSK3B, Homo sapiens, UniProt P49841); enzyme activity, inhibitor, radiometric).
`CNC(=O)c1cc2c(Oc3ccc(NC(=O)C4(C(=O)Nc5ccc(F)cc5)CC4)cc3)ccnc2cc1OC` gave an IC50 of 25 nM (PTK6; enzyme activity, inhibitor, radiometric).
For `CSc1ccc(/C=C2/C(C)=C(CC(=O)O)c3cc(F)ccc32)cc1`, the IC50 was > 100000 nM (PDE9A; enzyme activity, inhibitor).
The IC50 of `COc1cc(C[C@H]2C(=O)OC[C@@H]2Cc2ccc(OC)c(OC)c2)ccc1O` is reported as > 20000 nM (PDE9A; enzyme activity, inhibitor).
With `CC1=C(C#N)[C@@H](c2ccc(C#N)cc2S(C)(=O)=O)N(C)C(=O)N1c1cccc(C(F)(F)F)c1` the IC50 was > 30000 nM (CELA1; enzyme activity, inhibitor).
With `Cc1ccc(C(=O)Nc2ccc(Oc3cc4cnn(C)c4cc3-c3cn[nH]c3)c(F)c2)c(=O)n1-c1ccc(F)cc1` the IC50 was 53 nM (Vascular endothelial growth factor receptor 2 (KDR, Homo sapiens, UniProt P35968); enzyme activity, inhibitor, radiometric).
With `CCCC1CNCc2c1[nH]c(=O)c(C#N)c2N1CCC2(CC1)CC2(F)F` (centres unmarked) the IC50 was 69 nM (PDE9A; enzyme activity, inhibitor, radiometric).
`O=C1NC(=S)S/C1=C\c1cc(Br)cc(Br)c1` gave an IC50 of > 100000 nM (PIK3CA; enzyme activity, inhibitor, radiometric).
`CC(=O)N1CCN(c2ccc(OCC3COC(Cn4ccnc4)(c4ccc(Cl)cc4Cl)O3)cc2)CC1` (centres unmarked) has an IC50 of 230 nM (CYP1A1; enzyme activity, inhibitor, fluorescence).
For `CCCCC1CCCc2c1[nH]c(=O)c(C#N)c2-c1ccc(C)cc1` (centres unmarked), the IC50 was 61.2 nM (PDE9A; enzyme activity, inhibitor, radiometric).
With `O=C1NC(=S)S/C1=C\c1c[nH]c2ccccc12` the IC50 was > 100000 nM (PIK3CA; enzyme activity, inhibitor, radiometric).
`CN1CCN(c2ccc(Nc3ncc4cc(C#N)c(=O)n(C5CCCC5)c4n3)cc2)CC1` gave an IC50 of 30600 nM (Dual specificity tyrosine-phosphorylation-regulated kinase 2 (DYRK2, Homo sapiens, UniProt Q92630); enzyme activity, inhibitor).
`CCNC(=O)[C@H](CCCNC(=N)CF)NC(=O)c1ccccc1` has an IC50 of 40000 nM (PADI1; enzyme activity, inhibitor).
With `O=C(Nc1c[nH]nc1C(=O)NC1CCNCC1)c1cc(F)cc(F)c1` the IC50 was 1900 nM (Cyclin-dependent kinase 16 (CDK16, Homo sapiens, UniProt Q00536); target engagement in cells, BRET).
`COc1cccc(/C=C2\SC(=S)NC2=O)c1OCc1ccccc1` has an IC50 of > 100000 nM (PIK3CA; enzyme activity, inhibitor, radiometric).
For `Cn1cc(C2=C(c3coc4ccccc34)C(=O)NC2=O)c2cc(Br)ccc21`, the IC50 was 870 nM (PIK3CA; enzyme activity, inhibitor).
With `COC(C)(C)C#Cc1ccc2[nH]c3c(c2c1)-c1nc(N)ncc1CCC3` the IC50 was 6.2 nM (PIKFYVE; enzyme activity, inhibitor, ADP detection).
`Cc1ccc(C(C)C)cc1NC(=O)COC(=O)c1ccc(O)c(O)c1` has an IC50 of 24300 nM (CELA1; enzyme activity, inhibitor, absorbance).
`NCCCC[C@H](NC(=O)[C@@H]1CCCN1C(=O)[C@@H]1CSSC[C@H](NC(=O)CNC(=O)CNC(=O)CN)C(=O)N[C@@H](Cc2ccc(O)cc2)C(=O)N[C@@H](Cc2ccccc2)C(=O)N[C@@H](CCC(N)=O)C(=O)N[C@@H](CC(N)=O)C(=O)N1)C(=O)NCC(N)=O` gave an IC50 of 1700 nM (AVPR1A; ligand displacement, radioligand; cell membranes).
For `CCC(C)(O)C#Cc1ccc2[nH]c3c(c2c1)-c1nc(N)ncc1CCC3` (centres unmarked), the IC50 was 1.9 nM (PIKFYVE; enzyme activity, inhibitor, ADP detection).
For `Cc1ccc(C(C)C)cc1NC(=O)COC(=O)c1cccc(O)c1`, the IC50 was 41900 nM (CELA1; enzyme activity, inhibitor, absorbance).
`CC(C)=CCc1c(O)cc(O)c2c1O[C@H](c1ccc(O)cc1)CC2=O` has an IC50 of 380 nM (CYP1A1; enzyme activity, inhibitor, fluorescence; 15 min, pH 7.4).
For `N#Cc1ccc(N2CCN(S(=O)(=O)c3ccc(F)cc3)CC2)cc1NCc1ccncc1`, the IC50 was 7000 nM (ATP-sensitive inward rectifier potassium channel 1 (Homo sapiens, UniProt P48048); ion flux, inhibitor).
With `O=C1NC(=S)S/C1=C\c1ccc(-c2ccccn2)cc1` the IC50 was > 100000 nM (PIK3CA; enzyme activity, inhibitor, radiometric).
For `Cc1cnc(-c2ccc(-c3ccc(NC(=O)Nc4c(F)cc(F)cc4F)cc3F)c3c2C(=O)NC3)[nH]1`, the IC50 was 42.6 nM (MAP2K1; enzyme activity, inhibitor).
